# Measurements gathered from unrelated publications.
# Cell line: OVCAR-8
# Observed: cell growth or viability
Structure (SMILES),technique,concentration,time,measurement,value
COc1cccc(Oc2ccccc2NC(=O)CNC(=O)c2cccc3ccccc23)c1,SRB,,48 h,GI50,0.692 µM
COc1ccc(-c2ccc(-c3ccc(C(=N)N)nc3)s2)cc1Cl,SRB,,,GI50,2.6 µM
S=C([S][Au-][P+](CCCCCC[P+]([Au-][S]C(=S)n1cccn1)(c1ccccc1)c1ccccc1)(c1ccccc1)c1ccccc1)n1cccn1,,,,GI50,0.696 µM
O=C1Nc2ccccc2C1=NNc1nnc2n1N=C(c1ccccc1)CS2,SRB,10 µM,,inhibition,41%
COc1ccc(C(=O)/C=C/c2cccc(Cl)c2)cc1S(N)(=O)=O,SRB,,48 h,GI50,2.8 µM
Cc1cc(C)n(C(=S)[S][Au][PH](CCCCCC[PH]([Au][S]C(=S)n2nc(C)cc2C)(c2ccccc2)c2ccccc2)(c2ccccc2)c2ccccc2)n1,,,,GI50,0.597 µM
COc1cc(-c2ccc(-c3ccc(C(=N)N)nc3)s2)cc(OC)c1OC,SRB,,,GI50,2.3 µM
COc1ccc(C(=O)/C=C/c2cccc(Cl)c2Cl)cc1S(N)(=O)=O,SRB,10 µM,,inhibition,164%
